Measurements taken from ChEMBL document CHEMBL1122219, “Synthesis and antiviral activity of water-soluble esters of acyclovir [9-[(2-hydroxyethoxy)methyl]guanine]” (1983).
Values after ≈ are worked out from the molar mass of the structure shown.

Columns and labels:
Type in all cases: functional
Oryctolagus cuniculus [1] = organism: Oryctolagus cuniculus; test: Minimum inhibitory concentration required to reduce virus induced cytopathogenicity in primary rabbit kidney cell cultures by 50% against Vaccinia virus
Oryctolagus cuniculus [2] = organism: Oryctolagus cuniculus; test: Minimum inhibitory concentration required to reduce virus induced cytopathogenicity in primary rabbit kidney cell cultures by 50% against HSV-2 (196)
Method in brief: (§1)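 Primary rabbit kidney cell cultures infected with HSV-1 strains KOS, McIntyre or F, or HSV-2 strains Lyons, G or 196. Antiviral assays ran 3–4 days, with inhibition of virus-induced cytopathogenicity as the read-out. Cytotoxicity was checked as microscopically visible change in normal cell morphology, up to 400 µg/mL.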

Oryctolagus cuniculus [3] = organism: Oryctolagus cuniculus; test: Minimum inhibitory concentration required to reduce virus induced cytopathogenicity in primary rabbit kidney cell cultures by 50% against Vesicular stomatitis virus
Oryctolagus cuniculus [4] = organism: Oryctolagus cuniculus; test: Minimum inhibitory concentration required to reduce virus induced cytopathogenicity in primary rabbit kidney cell cultures by 50% against HSV-1 (F); method in brief: as §1
Oryctolagus cuniculus [5] = organism: Oryctolagus cuniculus; test: Minimum inhibitory concentration required to reduce virus induced cytopathogenicity in primary rabbit kidney cell cultures by 50% against HSV-1 (McIntyre); method in brief: as §1
Oryctolagus cuniculus [6] = organism: Oryctolagus cuniculus; test: Minimum inhibitory concentration required to reduce virus induced cytopathogenicity in primary rabbit kidney cell cultures by 50% against HSV-2 ([…]); method in brief: as §1
Oryctolagus cuniculus [7] = organism: Oryctolagus cuniculus; test: Minimum inhibitory concentration required to reduce virus induced cytopathogenicity in primary rabbit kidney cell cultures by 50% against HSV-1 ((KOS); method in brief: as §1
Oryctolagus cuniculus [8] = organism: Oryctolagus cuniculus; test: Minimum inhibitory concentration required to reduce virus induced cytopathogenicity in primary rabbit kidney cell cultures by 50% against HSV-2 (G); method in brief: as §1

SMILES	MIC (Oryctolagus cuniculus [1]) [µg/mL]	MIC (Oryctolagus cuniculus [2]) [µg/mL]	MIC (Oryctolagus cuniculus [3]) [µg/mL]	MIC (Oryctolagus cuniculus [4]) [µg/mL]	MIC (Oryctolagus cuniculus [5]) [µg/mL]	MIC (Oryctolagus cuniculus [6]) [µg/mL]	MIC (Oryctolagus cuniculus [7]) [µg/mL]	MIC (Oryctolagus cuniculus [8]) [µg/mL]
Nc1nc2c(ncn2COCCO)c(=O)[nH]1 [ACYCLOVIR]	80 (≈ 355 µM)	0.06 (≈ 0.266 µM)	> 400	0.09 (≈ 0.4 µM)	0.1 (≈ 0.444 µM)	0.04 (≈ 0.178 µM)	0.08 (≈ 0.355 µM)	0.06 (≈ 0.266 µM)
[N-]=[N+]=NCC(=O)OCCOCn1cnc2c(O)nc(N)nc21	150 (≈ 487 µM)	0.07 (≈ 0.227 µM)		0.1 (≈ 0.324 µM)	0.1 (≈ 0.324 µM)	0.04 (≈ 0.13 µM)	0.1 (≈ 0.324 µM)	0.07 (≈ 0.227 µM)
CC(N)C(=O)OCCOCn1cnc2c(O)nc(N)nc21.Cl (stereo not drawn)	70	0.1	> 400	0.4	0.4	0.07	0.4	0.2
O=c1[nH]c(=O)n([C@H]2C[C@H](O)[C@@H](CO)O2)cc1/C=C/Br [BRIVUDINE]	4 (≈ 12 µM)	4 (≈ 12 µM)	> 400	0.01 (≈ 0.03 µM)	0.01 (≈ 0.03 µM)	1 (≈ 3 µM)	0.01 (≈ 0.03 µM)	0.8 (≈ 2.4 µM)
Cl.NCC(=O)OCCOCn1cnc2c(O)nc(N)nc21	125	0.07	> 400	0.1	0.1	0.04	0.1	0.08
Nc1nc(O)c2ncn(COCCOC(=O)CCC(=O)[O-])c2n1.[Na+]	> 400	0.4	> 400	0.7	0.5	0.5	0.7	0.8
O=c1[nH]c(=O)n([C@H]2C[C@H](O)[C@@H](CO)O2)cc1I [IDOXURIDINE]	0.1 (≈ 0.282 µM)	0.4 (≈ 1.13 µM)	> 400	0.15 (≈ 0.424 µM)	0.2 (≈ 0.565 µM)	0.2 (≈ 0.565 µM)	0.15 (≈ 0.424 µM)	0.2 (≈ 0.565 µM)
Cl.NCCC(=O)OCCOCn1cnc2c(O)nc(N)nc21	100	0.1	> 400	0.5	0.4	0.1	0.2	0.15
